In ChEMBL document CHEMBL4392843, “Structure and biological evaluation of new cyclic and acyclic laxaphycin-A type peptides” (Bioorg Med Chem, 2019):
Active and inactive are the calls of the source. The rule behind the calls is not given here. Numbered stars: 1 amine (or outer) side, 2 acyl side, 3 side chain; on linkers, the order of the positions; unused ones are H or OH. Square brackets hold non-standard residues; d marks the D form. Peptide text beside a SMILES is read from it. dβ3hAhp = CCCCC[C@H](CC(=O)[*:2])N[*:1]; d(aIle) = CC[C@H](C)[C@@H](N)C(=O)O; Hyp = O=C(O)[C@@H]1C[C@@H](O)CN1; X1 = C/C=C(/N[*:1])C(=O)[*:2]; hSer = N[C@@H](CCO)C(=O)O

How the values were obtained:
[1] = system: SH-SY5Y; test: Cytotoxicity against human SH-SY5Y cells assessed as reduction in cell viability measured after 6 hrs by MTT assay; assay type: cell-based; settings: for Cytotoxicity call (toxic / non-toxic): sh-sy5y; for IC50: Homo sapiens, SH-SY5Y, 6 h
Procedure, shortened: (§1)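 SH-SY5Y cells (ATCC CRL2266) in DMEM/F-12 with 10% FBS, 1% glutamax and penicillin/streptomycin, 37 °C, 5% CO2. Compounds were added to the medium (0.01, 0.05, 0.1 and 1 µM listed) for 24 or 6 h. Cells were then given 500 µg/mL MTT for 1 h and solubilized in 5% SDS, with A595 read. Saponin death-control absorbance was subtracted. IC50 reported with 95% CI and R².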

[2] = system: SH-SY5Y; test: Cytotoxicity against human SH-SY5Y cells assessed as reduction in cell viability measured after 24 hrs by LDH release assay; assay type: cell-based
Procedure, shortened: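 SH-SY5Y cells in DMEM/F-12 with 10% FBS at 37 °C, 5% CO2, exposed to compounds in the medium for 24 h. LDH release was measured with a commercial LDH-cytotoxicity kit per its protocol as the viability indicator. IC50 reported with 95% CI and R².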

[3] = system: SH-SY5Y; test: Induction of autophagy in human SH-SY5Y cells assessed as phosphorylated mTOR level at 10 uM measured after 6 hrs by Western blot analysis (reference value: 100%); assay type: functional
Procedure, shortened: (§2)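 SH-SY5Y cells were treated with 10 µM for 6 h and lysed in ice-cold hypotonic Tris buffer (pH 7.4) with 1% Triton X-100 and inhibitors. The cytosolic fraction was taken at 3000 rpm; membrane fraction came via nuclear extraction buffer. 20 µg protein was run on 10% SDS-PAGE with chemiluminescent detection. Read-outs were LC3II/LC3I ratio or % of untreated (p-mTOR, p62); three experiments in triplicate, blots run in duplicate.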

[4] = system: SH-SY5Y; test: Induction of autophagy in human SH-SY5Y cells assessed as LC3-2/LC3-1 ratio at 10 uM measured after 6 hrs by Western blot analysis (reference value: 2.6 +/- 0.3); assay type: functional
[5] = system: SH-SY5Y; test: Inhibition of reactive oxygen species production in human SH-SY5Y cells up to 10 uM measured after 1 hr by DCFH-DA dye based fluorescence assay; assay type: cell-based
Procedure, shortened: (§3)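 SH-SY5Y cells were exposed to compounds (6 h; 1 h also run), washed in saline, and loaded with 20 µM DCF-DA for 30 min at 37 °C. They were then held 30 min at room temperature for de-esterification. DCF fluorescence was read at 475 nm excitation and 525 nm emission, expressed as % of diluent-treated controls, with four independent experiments in triplicate.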

[6] = system: SH-SY5Y; test: Cytotoxicity against human SH-SY5Y cells assessed as decrease in cell viability at 10 uM measured after 6 to 24 hrs by MTT assay relative to control; assay type: cell-based
[7] = system: SH-SY5Y; test: Effect on cell viability in human SH-SY5Y cells up to 10 uM after 6 hrs by MTT assay; assay type: cell-based
[8] = system: SH-SY5Y; test: Induction of autophagy in human SH-SY5Y cells assessed as decrease in cytoplasmic p62 levels at 10 uM measured after 6 hrs by Western blot analysis; assay type: functional; settings: in the assay text read “membrane” for “cytoplasmic”; procedure, shortened: as §2
[9] = system: SH-SY5Y; test: Cytotoxicity against human SH-SY5Y cells assessed as reduction in cell viability measured after 24 hrs by MTT assay; assay type: cell-based; procedure, shortened: as §1
[10] = system: SH-SY5Y; test: Inhibition of reactive oxygen species production in human SH-SY5Y cells up to 10 uM measured after 6 hrs by DCFH-DA dye based fluorescence assay relative to control; assay type: cell-based; design: scale not given: the % may be the effect or the level left; procedure, shortened: as §3
[11] = system: SH-SY5Y; test: Induction of autophagy in human SH-SY5Y cells assessed as increase in cytoplasmic p62 levels at 10 uM measured after 6 hrs by Western blot analysis; assay type: functional, cell-based; procedure, shortened: as §2
[12] = system: SH-SY5Y; test: Effect on mitochondrial membrane potential in human SH-SY5Y cells up to 10 uM measured after 6 hrs by TMRM assay
[13] = system: SH-SY5Y; test: Effect on cell viability in human SH-SY5Y cells up to 10 uM after 1 hr by MTT assay; assay type: cell-based
[14] = system: SH-SY5Y; test: Induction of apoptosis in human SH-SY5Y cells assessed as increase in apoptotic cells at 10 uM measured after 6 hrs by Annexin V-FITC/propidium iodide staining based flow cytometry; assay type: cell-based
Procedure, shortened: (§4)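 SH-SY5Y cells (1×10^6 per well) were treated with 10 µM for 6 h, washed in PBS, and stained with annexin V-FITC/propidium iodide in binding buffer for 15 min. Imaging flow cytometry counted 10000 events. Viable, apoptotic and necrotic populations are given as % of untreated cells, mean ± SEM of three independent experiments in triplicate.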

[15] = system: SH-SY5Y; test: Induction of autophagy in human SH-SY5Y cells assessed as increase in LC3-2/LC3-1 ratio at 10 uM measured after 6 hrs by Western blot analysis; assay type: functional, cell-based; procedure, shortened: as §2
[16] = system: SH-SY5Y; test: Induction of apoptosis in human SH-SY5Y cells assessed as increase in necrotic cells at 10 uM measured after 6 hrs by Annexin V-FITC/propidium iodide staining based flow cytometry; assay type: cell-based; procedure, shortened: as §4
[17] = system: SH-SY5Y; test: Induction of apoptosis in human SH-SY5Y cells assessed as decrease in viable cells at 10 uM measured after 6 hrs by Annexin V-FITC/propidium iodide staining based flow cytometry; assay type: cell-based; procedure, shortened: as §4
[18] = Homo sapiens, SH-SY5Y, 24 h, read-out: IC50

SMILES | Cytotoxicity call (toxic / non-toxic) [1] | IC50 ([2]; sh-sy5y) | Activity [3] [%] | Ratio [4] | Activity [5] | Activity [6] [%] | Activity [7] | Activity [8] | IC50 ([9]; sh-sy5y) | Activity [10] | Activity [11] | Activity [12] | Activity [13] | IC50 [1] [nM] | Activity [14] | IC50 [2, 18] [µM] | Activity [15] | Activity [16] | IC50 [9, 18] [µM] | Activity [17]
C/C=C(/NC(=O)[C@H](CCO)NC(=O)C[C@H](N)CCCCC)C(=O)N1C[C@H](O)C[C@H]1C(=O)N[C@@H](CCO)C(=O)N[C@H](Cc1ccccc1)C(=O)N[C@H](CC(C)C)C(=O)N[C@H](C(=O)N[C@@H](C(=O)N[C@@H](CC(C)C)C(=O)O)[C@@H](C)CC)[C@@H](C)CC | Toxic | Non-Toxic | 70.3 | 6.7 | Toxic | 50 | Non-Toxic | Active | Toxic | 40% | Active | Toxic | Non-Toxic |  |  |  |  |  |  | 
C/C=C(/NC(=O)[C@H](CCO)NC(=O)C[C@H](N)CCCCC)C(=O)N1C[C@H](O)C[C@H]1C(=O)N[C@@H](CCO)C(=O)N[C@H](Cc1ccccc1)C(=O)N[C@H](CC(C)C)C(=O)N[C@H](C(=O)N[C@@H](C(=O)O)[C@@H](C)CC)[C@@H](C)CC | Non-Toxic | Non-Toxic |  |  |  |  |  |  | Non-Toxic |  |  |  |  |  |  |  |  |  |  | 
C/C=C1/NC(=O)[C@H](CCO)NC(=O)C[C@@H](CCCCC)NC(=O)CNC(=O)[C@H](CC(C)C)NC(=O)[C@@H]([C@@H](C)CC)NC(=O)[C@H]([C@@H](C)CC)NC(=O)[C@@H](CC(C)C)NC(=O)[C@@H](Cc2ccccc2)NC(=O)[C@H](CCO)NC(=O)[C@@H]2C[C@@H](O)CN2C1=O [LAXAPHYCIN A] (cyclo(G[dβ3hAhp][hSer][X1][Hyp][hSer][dF][dL]I[d(aIle)]L)) | Non-Toxic | Non-Toxic |  |  |  |  |  |  | Non-Toxic |  |  |  |  |  |  |  |  |  |  | 
C/C=C1/NC(=O)[C@H](CCO)NC(=O)C[C@@H](CCCCC)NC(=O)CNC(=O)[C@H](CC(C)C)NC(=O)[C@@H]([C@@H](C)CC)NC(=O)[C@H](C(C)C)NC(=O)[C@@H](CC(C)C)NC(=O)[C@@H](Cc2ccccc2)NC(=O)[C@H](CCO)NC(=O)[C@@H]2C[C@@H](O)CN2C1=O |  |  | 73.1 |  |  |  |  | 15.8% |  |  | Active | Toxic |  | 1300 | Non-Toxic | 3.6 | Active | Non-Toxic | 0.6 | Toxic
C/C=C1/NC(=O)[C@H](CCO)NC(=O)C[C@@H](CCCCC)NC(=O)CNC(=O)[C@H](CC(C)C)NC(=O)[C@@H](C(C)C)NC(=O)[C@H]([C@@H](C)CC)NC(=O)[C@@H](CC(C)C)NC(=O)[C@@H](Cc2ccccc2)NC(=O)[C@H](CCO)NC(=O)[C@@H]2C[C@@H](O)CN2C1=O |  |  | 70.7 | 6.4 | Toxic |  |  | Active |  | Toxic | Active | Toxic | Non-Toxic | 3700 | Non-Toxic | 12.4 |  | Non-Toxic | 5.6 | Toxic
